Vif imaging – HIV Vif inhibition; HEK293T cells, Vif self-association by quenched fluorescence, imaging, 24 h; inhibition, % at 7.49 µM; hit rate 0.35% among 340,000; in the data active = inhibition above about 50%, passing the limit was not always enough
MITF TRPM1 HTS – MITF TRPM1 promoter activation in melanoma cells. SK-MEL-5 TRPM1-promoter luciferase, 24 h; % of positive control, neutral wells = 0. activation, % at 12.5 µM. hit rate 0.75% among 300,000. AID 588334;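 active = mean activation of at least 80% with every replicate also reaching 80%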;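 also: 0% = neutral control wells and 100% = parthenolide positive control wells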
XiGFP reactiv – activators of X-chromosome reactivation in mouse fibroblasts | XiGFP mouse fibroblasts, % GFP-positive cells imaging, 3 d; cells co-treated with 5-aza-dC sensitizer; scaled so ellipticine positive control = 100% | activation, % at 7.58 µM | hit rate 0.055% among 360,000;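 active = mean normalized replicate activation at least 10% and every replicate at or above 10%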;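 also: 0% = median of on-plate neutral control wells and 100% = ellipticine 6 µM median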
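material = 68-5-11 XiGFP fibroblast line | medium = DMEM plus 5-aza-dC sensitizer | schedule = 3 days compound exposure | benchmarks = positive control ellipticine, 6 µM final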
Wnt act – activates Wnt/beta-catenin signaling in a reporter cell assay; activator, plate reader; activation, % at 9.35 µM; hit rate 1.2% among 300,000; in the data active = activation above about 30%, passing the limit was not always enough;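 also: 0% = neutral control wells and 100% = positive control wells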
esBAF inh – SWI/SNF esBAF complex inhibition | mouse ES cells, Bmi1-luciferase knock-in reporter, 24 h; 100% = twice the neutral-well signal | reporter increase, % at 12.5 µM | hit rate 2% among 350,000; in the data active = activation above about 40%;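 also: 0% = median of the plate's neutral control wells and 100% = double that signal; a rise in the Bmi1 reporter signal indicates esBAF inhibition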
The depositor's hits bear a star; u = inconclusive; x = no result shown. Most compounds without a hit are left out; they make up all but 2.6% or so of the library.

SMILES	Vif imaging	MITF TRPM1 HTS	XiGFP reactiv	Wnt act	esBAF inh
O=C(Nc1ccc(-c2nc3ccc(NC(=O)c4cccs4)cc3[nH]2)cc1)c1cccs1	80*	-77	x	x	x
Cc1ccc2nc(-c3ccc(N4C(=N)SC5CS(=O)(=O)CC54)cc3)sc2c1 (stereo not drawn)	3	104*	0	x	x
O=C(CSc1nnc([C@@H]2CCCN2)o1)c1ccc(Cl)cc1	-6	25	x	37*	14
c1coc(-c2nn3c(-c4ccco4)nnc3s2)c1	-3	x	x	x	-5
CC(C)(C)NC(=O)c1ccc2nccnc2c1	-4	x	x	x	2
COc1ccccc1N1CCN(/N=C/c2cccc(OC)c2O)CC1	21	75	0	44*	x
C[C@@H]1CN([C@@H](C)CO)C(=O)c2cc(C#CC3(O)CCCC3)cnc2O[C@H]1CN(C)C(=O)C1CC1	x	x	-1	x	x
COc1ccc(-c2csc(C(C)(O)c3cccc(OC)c3)n2)cc1 (stereo not drawn)	-33	x	0	-7	10
CC(C)C(=O)Nc1cccc(NC(=O)c2cc3ccccc3o2)c1	-5	x	x	27	72*
Clc1ccccc1-c1ncc(-c2ccccc2)o1	-1	28	0	57*	14
Cc1ccc(S(=O)(=O)N(C)C[C@H]2OCCCC[C@H](C)Oc3ccc(NC(=O)CCC(F)(F)F)cc3C(=O)N([C@@H](C)CO)C[C@H]2C)cc1	x	x	0	x	0
C/C=C/c1ccc([C@H]2[C@@H](CO)N(Cc3cccc(F)c3)C23CN(C(=O)CC)C3)cc1	x	x	0	x	x
COc1ccc(S(=O)(=O)N(C)C[C@@H]2Oc3c(NC(=O)c4ccc(-c5nccs5)cc4)cccc3C(=O)N([C@@H](C)CO)C[C@H]2C)cc1	x	x	0	x	x
Cn1cccc1/C=N/NC(=O)c1sc2ccccc2c1Cl	-9	45	x	11	62*
Oc1ccc(-c2cnc3ccccc3n2)cc1	-12	u	1	53*	x
Cc1noc(C)c1S(=O)(=O)Nc1ccc2c(c1)CC(=O)N([C@H](C)CO)C[C@H](C)[C@@H](CN(C)Cc1ccc(C(F)(F)F)cc1)O2	x	x	x	x	4
COc1ccc2oc(C(=O)C3CC3)c(N)c2c1	-3	75	x	4	67*
Cc1ccc(CNC(=O)Nc2cccs2)cc1	x	37	x	x	54*
COc1ccc(NC(=O)c2cnc3sccn3c2=O)cc1	x	19	x	42*	x
COc1ccc(-c2cnc3c(c2)C(=O)N([C@H](C)CO)C[C@H](C)[C@H](CN(C)C(=O)C2CCCCC2)O3)cc1	x	x	-1	x	-2
COc1ccc2c3c(n(C)c2c1)[C@@H](CO)N(C(=O)Nc1ccc(F)cc1)CC31CN(S(=O)(=O)c2cn(C)cn2)C1	x	x	0	x	x
CCN1[C@@H]2Cn3c(ccc(C4=CCCCC4)c3=O)[C@H]1[C@@H](C(=O)NCC(F)(F)F)[C@@H]2CO	x	x	0	x	x
COc1ccc(Oc2ccc(C(F)(F)F)cc2N)cc1	-1	52	0	8	43*
O=C(Nc1ccccc1)c1cnc2ccccc2n1	-2	39	0	u	x
CSc1nc(N)nc(SCC(=O)c2ccc(C)cc2)c1C#N	4	54	x	x	61*
SMILES	Vif imaging	MITF TRPM1 HTS	XiGFP reactiv	Wnt act	esBAF inh
CCCN1C[C@H](C)[C@@H](OC)CN(C)C(=O)c2ccc(NC(=O)C3CCC3)cc2OC[C@H]1C	x	x	0	x	5
CN(C)CC(=O)Nc1ccc2c(c1)C(=O)N(C)[C@H]1CC[C@H](CC(=O)Nc3ccc(F)cc3)O[C@@H]1CO2	x	x	0	x	x
O=C(Nc1cccc(-c2nc3cccnc3s2)c1)c1ccco1	97*	42	x	8	36
CCCC(=O)N1CC2(CCN(C(=O)Nc3cccc(F)c3)CC2)c2c(n(C)c3cc(OC)ccc23)[C@H]1CO	x	x	0	x	x
Cc1c(Cl)cccc1NC(=O)c1cc(-c2ccccc2O)n[nH]1	10	74	x	10	49*
c1ccc(CNc2ncnc3c2oc2ccccc23)nc1	-14	45	x	56*	65*
COc1cccc(C(=O)Nc2ccc3c(c2)OC[C@H](C)N(CC2CC2)C[C@H](C)[C@@H](OC)CN(C)C3=O)c1	x	x	0	x	x
N/C(=N\OC(=O)c1ccc(Cl)c(Cl)c1)c1cccnc1	x	28	x	x	52*
N#Cc1c(/N=C/c2ccc(-c3ccccc3C(=O)O)o2)sc2c1CCCC2	-2	38	0	9	57*
CN1CCN(C(=O)c2ccc(-c3cccs3)s2)CC1	-1	x	0	36*	x
C[C@H](CO)N1C[C@H](C)[C@@H](CN(C)C(=O)Cc2ccncc2)Oc2cc(C#CC3CC3)ccc2S1(=O)=O	x	x	0	x	-1
Cc1ccc(-c2nc(C#N)c(NCCc3ccccn3)o2)cc1	-12	67	x	x	52*
COc1ccccc1OCCn1c(=O)sc2ccccc21	-15	x	x	10	0
O=c1c2ccccc2ncn1CCOc1ccccc1[N+](=O)[O-]	4	54	0	4	67*
COc1ccc(NC(=O)c2cc3ccccc3o2)cc1OC	1	35	0	8	u
CC(=O)Nc1ccc2c(c1)CC(=O)N(C)C[C@H](C)[C@H](CN(C)C(=O)NC(C)C)O2	x	x	0	x	x
CCCNC(=O)N1CC2(CN(C(=O)C3CCC3)C2)c2c([nH]c3cc(OC)ccc23)[C@@H]1CO	x	x	0	x	x
C[C@H](CO)N1C[C@H](C)[C@@H](CN(C)Cc2ccc(C(=O)O)cc2)OCCCC[C@H](C)Oc2ccc(NC(=O)NC3CCCCC3)cc2C1=O	x	x	0	x	-2
COc1cc(CN2CC3(CN(C(C)=O)C3)c3c([nH]c4cc(OC)ccc34)[C@H]2CO)cc(OC)c1	x	x	0	x	x
O=C(c1ccc(-c2ccc(Cl)cc2Cl)o1)N1CCOCC1	-3	147*	2	54*	56*
O=C(O)c1ccc(N=Nc2c(O)[nH]c3cc(Cl)ccc23)cc1	-1	64	0	53*	x
COc1ccc2c3c(n(C)c2c1)[C@H](CO)N(CC1CC1)CC31CCN(C(=O)CC2CC2)CC1	x	x	0	x	x
COc1ccc(OC)c(S(=O)(=O)N2CCCC(C(=O)NCc3ccccn3)C2)c1 (stereo not drawn)	4	1	0	-1	3
